In general, inhibition refers to the share of the control response that was lost under treatment.

The source of these data is ChEMBL document CHEMBL4613315, “Design of First-in-Class Dual EZH2/HDAC Inhibitor: Biochemical Activity and Biological Evaluation in Cancer Cells” (ACS Med Chem Lett, 2020).

Assay [1] addresses Histone deacetylase (Homo sapiens) (UniProt Q13547+O15379+Q9UBN7+Q92769+Q9UQL6+Q8WUI4+Q9BY41+Q96DB2+P56524+Q9UKV0+Q969S8). Briefly: Inhibition of HDAC in human U937 cells assessed as Ac-H3 level at 50 uM incubated for 120 hrs by Western blot analysis (reference value: 1). As to conditions: U-937. Type of assay: cell-based. Background: Immunoblotting shows a protein as a band on a membrane.

Assay [2] can be described thus: Cytotoxicity against human RH4 cells assessed as reduction in cell viability at 50 uM incubated for 72 hrs by CellTiter-Glo Luminescent cell viability assay relative to control. As to conditions: Rh4, 72 h. Type of assay: functional. For orientation: Cellular ATP, detected with luciferase, serves as a proxy for viable cell number.
Assay [3] concerns the target T1, Protein deacetylase HDAC6 (Homo sapiens) (UniProt Q9UBN7).
T1 sequence (whole entry): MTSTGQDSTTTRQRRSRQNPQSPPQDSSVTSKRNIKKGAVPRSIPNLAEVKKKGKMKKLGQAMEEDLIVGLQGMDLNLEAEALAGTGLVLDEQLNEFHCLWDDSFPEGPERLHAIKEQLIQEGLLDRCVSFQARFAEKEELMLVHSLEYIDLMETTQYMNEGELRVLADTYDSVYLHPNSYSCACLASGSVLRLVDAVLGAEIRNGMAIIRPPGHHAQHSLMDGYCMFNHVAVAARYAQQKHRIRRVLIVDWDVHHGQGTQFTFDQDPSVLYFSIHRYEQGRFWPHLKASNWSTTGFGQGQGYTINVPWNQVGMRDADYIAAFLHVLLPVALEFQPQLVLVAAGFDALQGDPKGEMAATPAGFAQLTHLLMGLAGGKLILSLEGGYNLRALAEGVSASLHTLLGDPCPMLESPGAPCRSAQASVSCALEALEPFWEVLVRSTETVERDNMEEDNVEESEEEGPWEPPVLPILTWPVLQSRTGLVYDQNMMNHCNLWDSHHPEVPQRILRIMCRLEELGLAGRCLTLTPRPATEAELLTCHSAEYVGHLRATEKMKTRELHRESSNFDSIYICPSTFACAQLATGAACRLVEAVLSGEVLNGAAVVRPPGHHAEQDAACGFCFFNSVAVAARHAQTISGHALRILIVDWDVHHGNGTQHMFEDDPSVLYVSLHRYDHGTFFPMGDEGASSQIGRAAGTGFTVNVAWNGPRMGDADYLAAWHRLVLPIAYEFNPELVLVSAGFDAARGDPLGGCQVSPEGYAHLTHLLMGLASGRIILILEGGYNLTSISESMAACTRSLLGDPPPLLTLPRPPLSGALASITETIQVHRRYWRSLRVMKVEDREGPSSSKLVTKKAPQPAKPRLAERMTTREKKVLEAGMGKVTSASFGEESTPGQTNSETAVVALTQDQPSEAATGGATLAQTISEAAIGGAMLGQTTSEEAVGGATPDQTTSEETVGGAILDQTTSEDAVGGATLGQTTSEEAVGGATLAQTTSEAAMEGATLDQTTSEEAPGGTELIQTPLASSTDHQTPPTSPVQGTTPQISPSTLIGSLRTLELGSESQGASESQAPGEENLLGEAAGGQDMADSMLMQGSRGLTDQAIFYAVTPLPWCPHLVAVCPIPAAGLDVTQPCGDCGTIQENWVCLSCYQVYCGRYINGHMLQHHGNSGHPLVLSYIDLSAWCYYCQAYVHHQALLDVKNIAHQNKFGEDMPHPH
Briefly: Inhibition of HDAC6 in human RH4 cells assessed as acetylated alpha-tubulin level at 50 uM in presence of vorinostat incubated for 96 hrs by Western blot analysis (reference value: 1). In kind it is cell-based. In short, it runs like this:
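RH4 cells co-treated with EZH2 inhibitor at 50 μM plus HDAC inhibitor at 0.15 μM; Western blot after 72 or 96 h for H3K27me3 or acetyl-tubulin, vinculin loading control; densitometry normalized to loading control then DMSO vehicle.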

Assay [4] concerns the target T1, Protein deacetylase HDAC6 (Homo sapiens). Put plainly: Inhibition of HDAC6 in human RH4 cells assessed as acetylated alpha-tubulin level at 50 uM incubated for 96 hrs by Western blot analysis. Type of assay: cell-based.
A short description of assay [5]: Cytotoxicity against human RH4 cells assessed as combinational index measured at fraction affected value of 0.45 in presence of vorinostat at 20 uM incubated for 72 hrs by CellTiter-Glo Luminescent cell viability assay. Type of assay: functional. In short, it runs like this: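 Viability after 72 h of single-agent or combined treatment with the HDAC inhibitor (0.05–0.25 μM) and the EZH2 inhibitor. EZH2 inhibitor range: U937 5–25 μM; RH4 10–50 μM. Synergy was assessed by combination index and isobologram analysis.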

The subject of assay [6] is U-937. Briefly: Induction of differentiation of human U937 cells assessed as increase in CD11b level at 25 uM incubated for 72 hrs by flow cytometry analysis. Type of assay: functional. The procedure, abridged: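 U937 cells were treated for 72 h at 10 and 25 μM, and surface CD11b expression was measured as a differentiation marker.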
Assay [7] can be described thus: Cell cycle arrest in human RH4 cells assessed as G2/M accumulation at 14 uM incubated for 72 hrs by propidium iodide staining based flow cytometry (reference value: 18.9 %). Type of assay: functional. Background: In flow cytometry, cells or beads pass a laser one at a time.
For assay [8], the system named is U-937. Put plainly: Induction of apoptosis in human U937 cells assessed as early apoptotic cells at 10 uM incubated for 72 hrs by annexin V-FITC staining based flow cytometry (reference value: 3.4 %). In kind it is functional.
A short description of assay [9]: Cell cycle arrest in human RH4 cells assessed as G2/M accumulation at 28 uM incubated for 72 hrs by propidium iodide staining based flow cytometry (reference value: 18.9 %). Type of assay: functional.
A further assay is filed under the species Homo sapiens. Briefly: Cell cycle arrest in human RH4 cells assessed as increase in subG1 accumulation incubated for 72 hrs by propidium iodide staining based assay. Type of assay: functional.

Take `Cc1cc(C)c(CNC(=O)c2cc(C)n(-c3ccccc3)c2C)c(=O)[nH]1`: the fold change (FC) in assay [1] is 0.7; in [3], 1.3; in [4], 1.4. The inhibition at 50 µM in assay [2] was over 30%. The CI in assay [5] was found to be 0.49.
In the case of `Cc1cc(C)c(CNC(=O)c2cc(C)n(-c3cccc(NC(=O)CCCCCCC(=O)NO)c3)c2C)c(=O)[nH]1`, the “fold change (FC)” value in the assay with U-937 [6] stood at 2.7. Further, the Activity in assay [7] was 16.1%; in the assay on U-937 [8], 4.2%; in [9], 6.4%; in the assay listed under Homo sapiens, “Dose-dependent effect”.
